From PubChem
Lipid droplet – inhibitors of hepatocyte lipid droplet formation, primary screen, imaging, high-throughput imaging, BODIPY stain | AID 1656, 2009 | 0.4% of 240,000 active | inhibition, % at 6.5 µM | AML12 mouse hepatocytes, oleate lipid droplets;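 active = lipid droplet intensity inhibited by at least 50%, with more than 500 cells counted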
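Material – AML12 mouse liver cells · Also added – oleate loading, 100 µM · Compound dosing – 6.5 µM single-point dosing · Times – overnight treatment with compound plus oleate · Measured by – fluorescence imaging, 20x objective, two fields per well · Read-out – percent inhibition of filter-corrected integrated lipid droplet intensity per well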
hiPSC survival – enhancers of single-cell hiPSC survival, primary screen, ATPlite luminescence | 0.044% of 360,000 active | 100% = ROCK inhibitor wells, 0% = DMSO | survival enhancement, % at 20 µM; in the data active = survival enhancement above about 18%;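 also: cells exposed to compounds for 16 hours before the ATP read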
TAG inh – inhibitors of triacylglycerol accumulation, primary screen, cell-based, uHTS, fluorescence, H9c2. AID 651582, 2012. 0.66% of 230,000 active. inhibition, % at 12.5 µM. H9c2 cells, Nile Red lipid (TAG) fluorescence; cells loaded with 200 µM oleic acid;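 active = pattern-corrected inhibition of lipid staining of at least 50% with the nuclear-stain viability signal not falling by more than 50%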;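 also: 0% = DMSO wells and 100% = triacsin C control wells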
697 NFkB inh – inhibitors of PMA/ionomycin-induced NF-kB reporter, 697 cells, primary screen, B-cell NF-kB inhibitor project, cell-based, luminescence, uHTS; inhibition, % at 4 µM; 0.33% of 330,000 active; AID 435022, 2010; 697 B-cell NF-kB luciferase reporter, 16 h; in the data active = inhibition above about 35%
Gli-Sufu block – Gli-Sufu pathway antagonists, primary screen, luciferase luminescence, Sufu-KO-LIGHT cells, uHTS. 0.74% of 340,000 active. inhibition, % at 5 µM. Sufu-KO-LIGHT fibroblasts, Gli luciferase reporter luminescence;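 active = inhibition above about 55%, limit read from the data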;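 also: 0% = DMSO-treated cells and 100% = wells with medium but no cells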
Jurkat NFkB inh – inhibitors of induced NF-kB luciferase reporter, primary screen, TCR NF-kB activation inhibitor project, cell-based, luminescence, uHTS; inhibition, % at 4 µM; AID 435003, 2010; Jurkat, PMA/ionomycin-induced NF-kB luciferase reporter; 0.53% of 330,000 active; in the data active = inhibition above about 50%
Gli-Sufu confirm – Gli-SUFU pathway antagonists, confirmation, single concentration, luciferase luminescence, Sufu-KO-LIGHT cells | shares compounds with Gli-Sufu block | Gli luciferase reporter | inhibition, % at 5 µM | 40% of 2,500 active | AID 602428, 2012;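 active = mean inhibition at 5 µM reaching about 45%, limit read from the data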;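 also: plate controls were DMSO-treated cells for no effect and wells lacking cells for full effect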
Gli cytotox – cytotoxicity in Sufu-KO-LIGHT cells, confirmation, cytotoxicity control for Gli-SUFU antagonist project, cell-based, ATP luminescence, single concentration; AID 651994, 2013; cytotoxicity, % at 5 µM; shares compounds with Gli-Sufu block; 32% of 2,500 active;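 active = mean cytotoxicity at 5 µM above about 25%, limit read from the data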;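 also: cells exposed to compound overnight for roughly 16 to 18 hours; plate controls were DMSO wells with cells for no effect and medium without cells for full effect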
Wnt3a counter – Wnt3a reporter signal inhibition, confirmation, counter-screen for Gli-SUFU antagonist project, Wnt-LIGHT cells, luminescence, single concentration | shares compounds with Gli-Sufu block | Wnt3a-driven luciferase reporter | inhibition, % at 6.25 µM | 20% of 2,500 active | AID 651995, 2013;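 active = mean inhibition above about 25%, limit read from the data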
Numbers without * were called inactive. Only some compounds are listed: those with a hit (about 1.8% of all), similar ones and a draw of the others.

Screening O=C(Cc1cccs1)Nc1ccc2c(c1)C(=O)OC2 returned Lipid droplet -4, hiPSC survival 0, 697 NFkB inh 16, Gli-Sufu block 99*, Jurkat NFkB inh -7, Gli-Sufu confirm 15, Gli cytotox 5 and Wnt3a counter 2.
O=C(N/N=C/c1c(O)ccc2ccccc12)C(=O)N1CCCC1 was read as hiPSC survival -1 and TAG inh -11.
COc1ccc(-n2cc(-c3ccc(OC(F)F)cc3)[n+]3c2CCCCC3)cc1 was read as Lipid droplet -7, hiPSC survival -2, TAG inh -30, 697 NFkB inh -16, Gli-Sufu block 81*, Jurkat NFkB inh 5, Gli-Sufu confirm 83*, Gli cytotox 33* and Wnt3a counter 9.
Screening Cc1cc(NC(=O)c2c(Br)c(C)nn2C)no1 returned hiPSC survival 4, 697 NFkB inh 21, Gli-Sufu block 50, Jurkat NFkB inh -5, Gli-Sufu confirm 9, Gli cytotox 23 and Wnt3a counter -8.
`Nc1nonc1-n1nnc(C(=O)N/N=C/c2ccccc2)c1CSc1ccccc1` gave hiPSC survival 1, TAG inh -8, 697 NFkB inh -7, Gli-Sufu block 5 and Jurkat NFkB inh -9.
OCC[C@H]1C[C@@H](O)[C@H](O)[C@]2(OCCc3ccccc32)O1 was read as hiPSC survival 1, TAG inh -6, 697 NFkB inh 10, Gli-Sufu block -6 and Jurkat NFkB inh 3.
For CCOc1ncccc1C(=O)Nc1cc(S(=O)(=O)N2CCCCCC2)ccc1OC the results were hiPSC survival 1, TAG inh 4, 697 NFkB inh 1, Gli-Sufu block 26 and Jurkat NFkB inh -1.
`COc1ccc(NC(=O)CCNS(=O)(=O)c2cccc3nonc23)cc1` gave Lipid droplet -13, hiPSC survival 0, 697 NFkB inh 7, Gli-Sufu block 14 and Jurkat NFkB inh 15.
`CCC1(c2ccccc2)NC(=O)N(CC(=O)N(C)Cc2ccccc2)C1=O` (stereo not drawn) gave Lipid droplet 12, hiPSC survival 0, 697 NFkB inh 9, Gli-Sufu block -3 and Jurkat NFkB inh 2.
For Cn1nccc1C(=O)N1CCCC(C(=O)c2cccc3ccccc23)C1 (stereo not drawn) the results were Lipid droplet 5, hiPSC survival 5, TAG inh 0, 697 NFkB inh -21, Gli-Sufu block 72*, Jurkat NFkB inh -6, Gli-Sufu confirm 25, Gli cytotox 22 and Wnt3a counter -15.
Screening CCN1C(=O)C(C(=O)c2ccccc2)SC1=S (stereo not drawn) returned Lipid droplet 0, hiPSC survival -1, TAG inh 6, 697 NFkB inh 15, Gli-Sufu block -20 and Jurkat NFkB inh 3.
CC(C)(O)[C@H](O)Cc1cc2ccc(=O)oc2cc1O[C@@H]1O[C@H](CO)[C@@H](O)[C@H](O)[C@H]1O was read as hiPSC survival 0, TAG inh 1, 697 NFkB inh 18, Gli-Sufu block 3 and Jurkat NFkB inh -7.
For CC(/C=C1\SC(=O)N(CCCC(=O)O)C1=O)=C\c1ccccc1 the results were Lipid droplet 1, hiPSC survival -2, Gli-Sufu block 60*, Gli-Sufu confirm 73*, Gli cytotox 12 and Wnt3a counter 100*.
For CN(C)S(=O)(=O)c1ccc(S(=O)(=O)N2CCCC(C(=O)NC3CC3)C2)cc1 (stereo not drawn) the results were Lipid droplet -27, hiPSC survival 0, 697 NFkB inh -19, Gli-Sufu block 8 and Jurkat NFkB inh 7.
C/C(=N\Nc1ccc(Cl)c(C(=O)O)c1)c1ccccn1 was read as Lipid droplet -2, hiPSC survival 0, TAG inh 8, 697 NFkB inh -15, Gli-Sufu block -6 and Jurkat NFkB inh 2.
For COc1ccc(S(=O)(=O)N2CCCCC2)cc1NC(=O)CNc1ccc(F)cc1C the results were hiPSC survival 0, TAG inh -14, 697 NFkB inh 20, Gli-Sufu block -2 and Jurkat NFkB inh 10.
`CCCCn1c(=O)[nH]c(=O)c2c1nc(CN(C)Cc1cccc(OC)c1OC)n2CCC` gave hiPSC survival 0, Gli-Sufu block 63*, Gli-Sufu confirm 17, Gli cytotox 4 and Wnt3a counter -8.
`Cn1ncc(Cl)c1C(=O)N1CCN(C23CC4CC(CC(C4)C2)C3)CC1` gave Lipid droplet -16, hiPSC survival 0, TAG inh 10, 697 NFkB inh -27, Gli-Sufu block 99*, Jurkat NFkB inh -11, Gli-Sufu confirm 26, Gli cytotox 4 and Wnt3a counter -14.
Screening N#CC(C#N)=Cc1cnc(N2CCN(c3ccccc3)CC2)s1 returned hiPSC survival 0, 697 NFkB inh -55, Gli-Sufu block -3 and Jurkat NFkB inh 1.
For O=C(COC(=O)CSc1ccc(F)cc1)NCC1CCCCC1 the results were Lipid droplet -2, hiPSC survival 0, TAG inh -18, 697 NFkB inh -4, Gli-Sufu block 95*, Jurkat NFkB inh -19, Gli-Sufu confirm 30, Gli cytotox 16 and Wnt3a counter -6.
For C[C@H]1CN([C@@H](C)CO)C(=O)CCCn2nncc2CO[C@H]1CN(C)S(=O)(=O)c1ccc(C#N)cc1 the results were hiPSC survival 3 and TAG inh -1.
COc1ccc(N2CCN(C(=O)c3ccc(Cn4nc(C)c([N+](=O)[O-])c4C)o3)CC2)cc1 was read as Lipid droplet -14, hiPSC survival 0, TAG inh 13, 697 NFkB inh -8, Gli-Sufu block 90*, Jurkat NFkB inh 0, Gli-Sufu confirm 11, Gli cytotox 27* and Wnt3a counter -41.
